Shown are actives, neighbours in structure and some others; about 6.8% of the full set was active somewhere.
core dimer inh – inhibitors of HCV core protein dimerization, primary screen, biochemical, TR-FRET, high-throughput; TR-FRET GST/Flag-core106 dimerization, 1536-well; inhibition, % at 5 µM; hit rate 0.33% among 300,000; AID 1899, 2009;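 active = inhibition above the mean of all tested compounds plus 3 SD, set per screening campaign, cut at about 45% in these data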
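test system = GST/Flag-tagged HCV core106 proteins | probe or stimulus = Eu donor and XL665 acceptor anti-tag antibodies | times = compound-protein-antibody incubation 4 h at 22.5 °C | signal = TR-FRET, excitation 340 nm, emission 617 and 671 nm | measure = percent inhibition of core106 dimerization signal | controls = wells lacking GST-core106 and wells with excess unlabelled core106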
PHOSPHO1 inh – PubChem AID 1565; Phosphoethanolamine/phosphocholine phosphatase (Homo sapiens), Q8TCT1; recombinant PHOSPHO1, absorbance phosphatase assay; inhibition, % at 13.3 µM; hit rate 1.1% among 290,000; in the data active = inhibition above about 60%
Target sequence (Q8TCT1 whole entry, looked up): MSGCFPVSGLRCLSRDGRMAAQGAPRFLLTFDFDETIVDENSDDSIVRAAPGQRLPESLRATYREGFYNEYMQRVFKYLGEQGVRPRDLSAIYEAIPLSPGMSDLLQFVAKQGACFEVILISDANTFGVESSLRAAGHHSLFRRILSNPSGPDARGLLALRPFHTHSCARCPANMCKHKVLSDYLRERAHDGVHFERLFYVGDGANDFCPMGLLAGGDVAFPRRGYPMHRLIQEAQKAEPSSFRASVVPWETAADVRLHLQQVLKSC
ALR H2O2 inh – inhibitors of human ALR sulfhydryl oxidase, primary screen, biochemical, H2O2 detection, HRP-luminol luminescence, single point | purified ALR, DTT oxidation | inhibition, % (test concentration not listed) | hit rate 3.8% among 290,000;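 active = mean replicate inhibition above about 79%, with every replicate also reaching it, limit read from the data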
Target sequence (P55789 whole entry, looked up): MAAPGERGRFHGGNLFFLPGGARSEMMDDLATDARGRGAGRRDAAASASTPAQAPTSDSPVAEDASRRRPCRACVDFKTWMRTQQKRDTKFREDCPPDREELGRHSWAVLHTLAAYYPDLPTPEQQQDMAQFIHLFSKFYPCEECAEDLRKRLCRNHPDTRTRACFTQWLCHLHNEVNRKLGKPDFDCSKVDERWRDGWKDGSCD
AI-2 QS modul – Vibrio harveyi AI-2 quorum sensing modulators, primary screen, JMH597 strain, luminescence/OD600 ratio | hit rate 0.4% among 300,000 | Vibrio harveyi JMH597 AI-2 luminescence/OD600 ratio, 9 h; stronger effect = lower value; strain lacks LuxN and CqsS sensors; 0 = neutral-control median | AID 2094, 2009 | activity change, % at 7.5 µM; in the data active = activity change below about -75%, passing the limit was not always enough;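 note: luminescence divided by OD600 gain over 9 h not by final OD600 alone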
HSF1 activator – HSF-1 activators, primary screen, NIH3T3-HGL cells, MG132 stress, luminescence, single point. NIH3T3-HGL HSF-1 luciferase reporter, 8 h; 100% = twice DMSO control signal. activation, % at 9 µM. hit rate 1.7% among 300,000. AID 504408, 2011;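 active = mean replicate activation of at least 50% with a set share of replicates each reaching 50%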;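 note: 0% = median of the neutral control wells and 100% = twice that signal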
HSF1 inhib – HSF1 inhibitors in luciferase reporter cells, primary screen, cell-based, NIH3T3, luminescence. NIH3T3-HGL HSE-luciferase, MG132-induced, luminescence 8 h; stronger effect = lower value. activity change, negative = inhibition, % at 7.5 µM (by protocol). hit rate 0.77% among 300,000;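 active = more than half of replicate wells show activity change below -50%, luminescence cut by over half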;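 note: luciferase reports HSF-1 transcriptional activity via heat shock element; 0% = median of DMSO wells and -100% = zero luminescence signal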
Numbers without * were called inactive; · = not tested or not shown.

SMILES	core dimer inh	PHOSPHO1 inh	ALR H2O2 inh	AI-2 QS modul	HSF1 activator	HSF1 inhib
O=S(=O)(Nc1cccc(-n2cnnn2)c1)c1cccc(Cl)c1	-1.5	22.6	-4.6	5.9	1.3	-1.3
Cc1cc(C)n2c(Br)c(CSc3nc4ccccc4o3)nc2n1	0.0	79.7*	3.6	11.8	26.0	20.9
C/C(=C\c1ccc(N)cc1)c1nc2ccccc2[nH]1	-3.9	33.7	98.9*	6.9	31.8	21.3
CCOC(=O)/C=C1\Nc2ccccc2OC1=O	-6.1	19.2	93.2*	37.2	20.5	24.1
CCn1c(CC(=O)Nc2cccc(Cl)c2Cl)nnc1SCCOc1ccc(OC)cc1	-2.7	71.5*	-7.8	4.4	1.3	3.2
CCC(=O)N1CCN(c2ccccc2NC(=S)NC(=O)c2ccco2)CC1	4.0	28.7	-0.6	13.6	9.0	-6.8
Oc1oc(-c2ccco2)nc1C=Nc1cccc(Cl)c1	-1.8	19.2	96.0*	36.6	7.4	0.2
Cc1ccc(/C=N/NC(=O)c2ccc3c(c2)OCCO3)s1	-0.1	10.5	-10.3	-1.7	-11.5	-5.8
CCOC(=O)C1(Cc2ccccc2)C(=O)Nc2ccccc21 (stereo not given)	-2.9	·	-0.8	9.6	-0.8	0.3
O=S(=O)([N-]c1nc2ccccc2nc1-n1cc[n+](Cc2ccccc2)c1)c1ccc(Cl)cc1	10.4	-2.6	-5.1	23.9	4.9	4.8
O=C(COC(=O)CNC(=O)c1ccccc1)Nc1cccc(Br)c1	-3.9	0.8	-23.9	-3.1	6.3	-12.3
Cc1sc2nc(CSc3ccc([N+](=O)[O-])cc3)[nH]c(=O)c2c1C	4.6	15.2	99.3*	22.0	27.9	15.5
Cc1cc(C)n(-c2nc3ccccc3s2)n1	1.2	19.9	·	13.4	-88.0	-84.2*
C(=N\Nc1nc(-c2ccccn2)nc2ccccc12)/c1ccccc1	-4.0	-3.6	-9.5	16.2	160.2*	110.5
CN1C(=O)c2ccccc2NC(=O)[C@]12O[C@@H]2c1cccc(O)c1	-5.3	22.1	98.6*	9.4	8.6	-1.1
Cc1[nH]c(=O)[nH]c(=O)c1N1CCOCC1	-3.0	17.7	-0.3	8.8	-2.9	-2.1
CN1CCOc2cc(S(=O)(=O)NCc3ccc(S(N)(=O)=O)cc3)ccc21	-13.7	14.5	1.0	2.6	9.6	-6.5
Cc1nc(SC(C)C(=O)NC2CCCC2)c2ccccc2n1 (stereo not given)	·	·	24.7	·	·	·
COc1ccccc1NC(=S)NC(=O)C(C)(C)C	1.5	49.5	-11.2	-9.3	3.5	6.1
O=C(Nc1ccc(N2CCOCC2)nc1)c1ccccc1Cl	-0.6	16.6	12.6	11.8	15.2	10.9
COc1cccc(/C=N/NC(=O)CNC(=O)c2ccncc2)c1O	2.6	14.6	90.5*	23.3	4.8	4.2
Cc1ccc2cc(COC(=O)c3ccncc3)c(=O)[nH]c2c1	0.7	85.6*	-0.4	6.1	-10.5	-12.2
C[C@H](NC(=O)OC(C)(C)C)c1nnc(SCC(=O)Nc2cccc(Cl)c2)o1	-1.2	11.9	95.6*	32.6	-0.1	-6.4
C/C(=N\NC(=O)c1ccc(=O)[nH]n1)c1cccnc1	1.9	-2.8	25.3	-0.4	-7.6	-5.0
Cc1cccc(Oc2ccccc2N)c1	0.6	-6.3	-0.4	16.9	-2.5	-0.4
SMILES	core dimer inh	PHOSPHO1 inh	ALR H2O2 inh	AI-2 QS modul	HSF1 activator	HSF1 inhib
Nc1ccc(-c2nc3ccc(N)cc3s2)cc1	-3.4	14.9	99.0*	20.2	7.2	4.1
COc1ccccc1CNC(=O)CN1C(=O)c2ccc([N+](=O)[O-])cc2C1=O	4.9	23.2	-7.6	8.0	-17.4	-9.1
Cc1nc(N2CCN(S(=O)(=O)c3ccc(Br)cc3)CC2)c2c(C)c(C)sc2n1	9.5	-16.3	-1.8	5.0	2.4	10.1
O=C(Nc1nc(-c2ccco2)cs1)c1ccccc1	9.2	88.5*	-9.1	29.3	28.8	12.9
CC(=O)Nc1ccc(SCC(=O)c2cc(C)n(C)c2C)cc1	2.9	-2.0	98.9*	5.4	3.9	8.1
Cc1ccc(CC2SC(N=C(N)N)=NC2=O)cc1 (stereo not given)	-10.1	36.9	19.7	27.3	81.2*	33.9
O=C(COC(=O)COc1ccccc1)NC12CC3CC(CC(C3)C1)C2	·	·	-0.7	·	·	·
COC(=O)/C=C1/N/C(=N\c2nc(C)cc(C)n2)N(c2ccc(C)c(C)c2)C1=O	-0.1	14.3	42.5	1.2	90.9*	55.2
CC(=O)C1=C(c2ccccc2)NC(=S)NC1c1ccc(O)c(O)c1 (stereo not given)	2.2	-35.1	99.4*	-14.1	13.9	12.3
O=C(CSc1nnnn1-c1ccc(F)cc1)NCc1cccs1	3.4	28.7	-3.3	20.9	·	·
CCN(CC(=O)Nc1c(F)cccc1F)C(=O)/C=C/c1ccc2ccccc2n1	75.2*	·	12.6	8.4	-1.0	-0.5
CCC1CCCCN1S(=O)(=O)c1ccc(C(=O)Nc2nnc(-c3cccs3)o2)cc1 (stereo not given)	42.7	0.1	97.9*	·	·	·
Oc1ccc(-c2nc3ccccc3s2)c(O)c1	3.4	-1.2	27.2	0.6	60.8*	31.2
COC(=O)c1ccc(NC(=O)Nc2ccccc2C)cc1	-6.1	18.2	-3.6	25.5	18.2	15.3
O=C(O)C1CCN(C(=O)CSc2nc3ccccc3s2)CC1	-2.8	4.4	8.3	30.0	1.2	-6.0
O=C(Nc1cccc(Cl)c1)c1ccc(S(=O)(=O)NCC2CCCO2)cc1 (stereo not given)	-0.1	31.0	0.6	9.4	-91.1	-88.5*
CCOC(=O)c1sc(-c2ccc(Br)cc2)cc1N	19.2	-45.6	-1.0	2.0	9.5	6.1
COC(=O)c1cc(NS(=O)(=O)c2ccc(N3CCC(C)CC3)c([N+](=O)[O-])c2)cc(C(=O)OC)c1	21.4	-23.9	-7.1	9.5	-4.4	-8.5
CC(C)(C)c1ccc(C(=O)Nc2ccc(CC(=O)O)cc2)o1	4.4	0.9	7.2	13.9	-64.1	-59.3*
CCN1CCN(c2nc(N(C)c3ccccc3)nc(N)c2[N+](=O)[O-])CC1	2.1	3.2	-4.5	3.9	3.4	-3.0
O=C(Nc1ccon1)c1cc(-c2ccccc2)nc2ccccc12	4.5	1.5	-2.3	28.0	-3.6	-0.4
Cc1cc(C(=O)N2CCN(c3ccc(F)cc3)CC2)on1	-8.9	25.4	96.6*	10.5	5.3	1.9

Screens deposited in PubChem by several laboratories.
